Experiments:
Coagulation factor X = Coagulation factor X (Homo sapiens, UniProt P00742); experiment: Inhibition of human factor 10a
Summary of the method: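 Inhibition constant (Ki) measured against purified human factor Xa; each value is the average of two independent experiments (n = 2).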

[1] = Selectivity for human factor 10a over trypsin
[2] = Selectivity for human factor 10a over thrombin
Plasma = experiment: Anticoagulant efficacy in human citreated plasma assessed as concentration required to double prothrombin time; assay type: functional
[3] = Apparent permeability across human Caco-2 cells; assay type: ADME, cell-based
[4] = Half life in dog; assay type: ADME, organism-based, Canis lupus familiaris; details: in vivo
[5] = Clearance in dog; assay type: ADME, organism-based, Canis lupus familiaris; details: in vivo
[6] = Oral bioavailability in dog; assay type: ADME, organism-based, Canis lupus familiaris; details: in vivo
[7] = Selectivity for human factor 10a over factor 7a

Chain of Coagulation factor X (P00742 41-179 limits assumed): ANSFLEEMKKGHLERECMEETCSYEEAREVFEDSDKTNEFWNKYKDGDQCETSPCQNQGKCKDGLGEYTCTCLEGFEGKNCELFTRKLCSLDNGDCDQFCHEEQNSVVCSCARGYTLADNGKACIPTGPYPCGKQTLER
Chain of Coagulation factor X (P00742 235-488 limits assumed): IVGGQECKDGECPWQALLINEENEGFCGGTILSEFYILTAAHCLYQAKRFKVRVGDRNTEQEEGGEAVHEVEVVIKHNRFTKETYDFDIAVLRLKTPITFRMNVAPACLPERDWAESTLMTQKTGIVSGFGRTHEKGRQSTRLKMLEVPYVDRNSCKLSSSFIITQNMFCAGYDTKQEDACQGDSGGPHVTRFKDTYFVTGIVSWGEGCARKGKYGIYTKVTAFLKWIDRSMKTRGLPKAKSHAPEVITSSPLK

CS(=O)(=O)c1ccccc1-c1ccc(N2CCCC(NS(=O)(=O)c3ccc(N)nc3)C2=O)c(F)c1 (configuration not stated)
Ki (Coagulation factor X): 260 nM
Selectivity ratio [1]: > 1000
Selectivity ratio [2]: > 1000

Cc1c(S(=O)(=O)NC2CCCN(c3ccc(-c4ccccc4S(C)(=O)=O)cc3F)C2=O)sc2ccc(Cl)cc12 (configuration not stated)
Ki (Coagulation factor X): 160 nM
Selectivity ratio [1]: > 1000
Selectivity ratio [2]: > 1000

CCc1ccc(S(=O)(=O)NC2CCCN(c3ccc(-c4ccccc4S(C)(=O)=O)cc3F)C2=O)cc1 (configuration not stated)
Ki (Coagulation factor X): 78 nM
Selectivity ratio [1]: > 1000
Selectivity ratio [2]: > 1000

O=C1CCCCN1c1ccc(N2CCCC(NS(=O)(=O)c3ccc4cc(Cl)ccc4c3)C2=O)c(F)c1 (configuration not stated)
Ki (Coagulation factor X): 10 nM
Selectivity ratio [1]: > 1000
Selectivity ratio [2]: > 1000

CN(C)Cc1nccn1-c1ccc(N2CCCC(NS(=O)(=O)c3ccc4cc(Cl)ccc4c3)C2=O)c(F)c1 (configuration not stated)
Ki (Coagulation factor X): 2.4 nM
Selectivity ratio [1]: > 1000
Selectivity ratio [2]: > 1000
PT (Plasma): 13 µM

O=C1C(NS(=O)(=O)c2cc3ccc(Cl)nc3s2)CCCN1c1ccc(-n2ccccc2=O)cc1 (configuration not stated)
Ki (Coagulation factor X): 0.05 nM
Selectivity ratio [1]: > 1000
Selectivity ratio [2]: > 1000
Papp [3]: 2 ×10⁻⁶ cm/s
PT (Plasma): 15 µM

CS(=O)(=O)c1ccccc1-c1ccc(N2CCCC(NS(=O)(=O)c3ccc(C#N)cc3)C2=O)c(F)c1 (configuration not stated)
Ki (Coagulation factor X): 420 nM
Selectivity ratio [1]: > 1000
Selectivity ratio [2]: > 1000

CS(=O)(=O)c1ccccc1-c1ccc(N2CCCC(N(CC(=O)O)S(=O)(=O)c3ccc4cc(Cl)ccc4c3)C2=O)c(F)c1 (configuration not stated)
Ki (Coagulation factor X): 1 nM
Selectivity ratio [1]: > 1000
Selectivity ratio [2]: > 1000
PT (Plasma): 250 µM

CS(=O)(=O)c1ccccc1-c1ccc(N2CCCC(NS(=O)(=O)Cc3ccccc3)C2=O)c(F)c1 (configuration not stated)
Ki (Coagulation factor X): 3200 nM
Selectivity ratio [1]: > 1000
Selectivity ratio [2]: > 1000

COC(=O)CN(C1CCCN(c2ccc(-n3ccccc3=O)cc2)C1=O)S(=O)(=O)c1cc2ccc(Cl)nc2s1 (configuration not stated)
Ki (Coagulation factor X): 0.043 nM
Selectivity ratio [1]: > 1000
Selectivity ratio [2]: > 1000
Papp [3]: 3.5 ×10⁻⁶ cm/s
PT (Plasma): 4.4 µM

CS(=O)(=O)c1ccccc1-c1ccc(N2CCCC(NS(=O)(=O)c3cccc4ccc(Cl)cc34)C2=O)c(F)c1 (configuration not stated)
Ki (Coagulation factor X): 18 nM
Selectivity ratio [1]: > 1000
Selectivity ratio [2]: > 1000

CN(C)CCN(C)C(=O)CN([C@H]1CCCN(c2ccc(-n3ccccc3=O)cc2F)C1=O)S(=O)(=O)c1ccc2cc(Cl)ccc2c1
Ki (Coagulation factor X): 0.016 nM
half-life [4]: 6.45 h
Selectivity ratio [1]: > 1000
Selectivity ratio [2]: > 1000
PT (Plasma): 1.7 µM
clearance [5]: 19.8 mL/min/kg
bioavailability [6]: 4%

COc1ccc(NC2CCCN(c3ccc(-c4ccccc4S(C)(=O)=O)cc3F)C2=O)cc1 (configuration not stated)
Ki (Coagulation factor X): 450 nM
Selectivity ratio [1]: > 1000
Selectivity ratio [2]: > 1000

CS(=O)(=O)c1ccccc1-c1ccc(N2CCCC(NS(=O)(=O)c3cnc4ccccc4c3)C2=O)c(F)c1 (configuration not stated)
Ki (Coagulation factor X): 28 nM
Selectivity ratio [1]: > 1000
Selectivity ratio [2]: > 1000

O=C(O)CN(C1CCCN(c2ccc(-n3ccccc3=O)cc2)C1=O)S(=O)(=O)c1cc2ccc(Cl)nc2s1 (configuration not stated)
Ki (Coagulation factor X): 0.13 nM
Selectivity ratio [1]: > 1000
Selectivity ratio [2]: > 1000
PT (Plasma): 16 µM

CS(=O)(=O)c1ccccc1-c1ccc(N2CCCC(NS(=O)(=O)c3cc(Cl)ccc3Cl)C2=O)c(F)c1 (configuration not stated)
Ki (Coagulation factor X): 650 nM
Selectivity ratio [1]: > 1000
Selectivity ratio [2]: > 1000

COC(=O)C[N+](C)(C)Cc1nccn1-c1ccc(N2CCCC(NS(=O)(=O)c3ccc4cc(Cl)ccc4c3)C2=O)c(F)c1 (configuration not stated)
Ki (Coagulation factor X): 0.35 nM
Selectivity ratio [1]: > 1000
Selectivity ratio [2]: > 1000
PT (Plasma): 13 µM

O=C1C(NS(=O)(=O)c2ccc3cc(Cl)ccc3c2)CCCN1c1ccc(-c2ccncc2)cc1F (configuration not stated)
Ki (Coagulation factor X): 28 nM
Selectivity ratio [1]: > 1000
Selectivity ratio [2]: > 1000

COc1ccc(OC2CCCN(c3ccc(-c4ccccc4S(C)(=O)=O)cc3F)C2=O)cc1 (configuration not stated)
Ki (Coagulation factor X): 200 nM
Selectivity ratio [1]: > 1000
Selectivity ratio [2]: > 1000
Selectivity ratio [7]: > 1000

COc1cccc(S(=O)(=O)NC2CCCN(c3ccc(-c4ccccc4S(C)(=O)=O)cc3F)C2=O)c1 (configuration not stated)
Ki (Coagulation factor X): 100 nM
Selectivity ratio [1]: > 1000
Selectivity ratio [2]: > 1000

COc1ccc(S(=O)(=O)NC2CCCN(c3ccc(-c4ccccc4S(C)(=O)=O)cc3F)C2=O)cc1 (configuration not stated)
Ki (Coagulation factor X): 53 nM
Selectivity ratio [1]: > 1000
Selectivity ratio [2]: > 1000

CS(=O)(=O)c1ccccc1-c1ccc(N2CCCC(NS(=O)(=O)c3cccnc3)C2=O)c(F)c1 (configuration not stated)
Ki (Coagulation factor X): 2600 nM
Selectivity ratio [1]: > 1000
Selectivity ratio [2]: > 1000

CN(C)CCN(C)C(=O)CN(C1CCCN(c2ccc(N3CCCCC3=O)cc2F)C1=O)S(=O)(=O)c1ccc2cc(Cl)ccc2c1 (configuration not stated)
Ki (Coagulation factor X): 1.7 nM
Selectivity ratio [1]: > 1000
Selectivity ratio [2]: > 1000
PT (Plasma): 12 µM

CS(=O)(=O)c1ccccc1-c1ccc(N2CCCC(NS(=O)(=O)c3ccc(Cl)c(Cl)c3)C2=O)c(F)c1 (configuration not stated)
Ki (Coagulation factor X): 61 nM
Selectivity ratio [1]: > 1000
Selectivity ratio [2]: > 1000

CS(=O)(=O)c1ccccc1-c1ccc(N2CCCC(NS(=O)(=O)c3cccc4cc(Cl)ccc34)C2=O)c(F)c1 (configuration not stated)
Ki (Coagulation factor X): 2.2 nM
Selectivity ratio [1]: > 1000
Selectivity ratio [2]: > 1000
PT (Plasma): 102 µM

CN(C)CCN(C)C(=O)CN(C1CCCN(c2ccc(-n3ccccc3=O)cc2F)C1=O)S(=O)(=O)c1ccc2cc(Cl)ccc2c1 (configuration not stated)
Ki (Coagulation factor X): 0.02 nM
Selectivity ratio [1]: > 1000
Selectivity ratio [2]: > 1000
PT (Plasma): 3.3 µM

COC(=O)CN(C1CCCN(c2ccc(-n3ccnc3C[N+](C)(C)CC(=O)OC)cc2F)C1=O)S(=O)(=O)c1ccc2cc(Cl)ccc2c1 (configuration not stated)
Ki (Coagulation factor X): 0.21 nM
Selectivity ratio [1]: > 1000
Selectivity ratio [2]: > 1000
PT (Plasma): 12 µM

CS(=O)(=O)c1ccccc1-c1ccc(N2CCCC(NS(=O)(=O)c3ccc4cn[nH]c4c3)C2=O)c(F)c1 (configuration not stated)
Ki (Coagulation factor X): 19 nM
Selectivity ratio [1]: > 1000
Selectivity ratio [2]: > 1000

CS(=O)(=O)c1ccccc1-c1ccc(N2CCCC(NS(=O)(=O)c3cc(Cl)cc(Cl)c3)C2=O)c(F)c1 (configuration not stated)
Ki (Coagulation factor X): 730 nM
Selectivity ratio [1]: > 1000
Selectivity ratio [2]: > 1000

CS(=O)(=O)c1ccccc1-c1ccc(N2CCCC(NS(=O)(=O)c3ccc(F)c(F)c3)C2=O)c(F)c1 (configuration not stated)
Ki (Coagulation factor X): 270 nM
Selectivity ratio [1]: > 1000
Selectivity ratio [2]: > 1000

COC(=O)CN(C1CCCN(c2ccc(-c3ccccc3S(C)(=O)=O)cc2F)C1=O)S(=O)(=O)c1ccc2cc(Cl)ccc2c1 (configuration not stated)
Ki (Coagulation factor X): 0.88 nM
Selectivity ratio [1]: > 1000
Selectivity ratio [2]: > 1000
PT (Plasma): 89 µM

NC(=O)CN(C1CCCN(c2ccc(-n3ccccc3=O)cc2)C1=O)S(=O)(=O)c1cc2ccc(Cl)nc2s1 (configuration not stated)
Ki (Coagulation factor X): 0.1 nM
Selectivity ratio [1]: > 1000
Selectivity ratio [2]: > 1000
PT (Plasma): 4.8 µM

CS(=O)(=O)c1ccccc1-c1ccc(N2CCCC(NS(=O)(=O)c3ccc(Cl)s3)C2=O)c(F)c1 (configuration not stated)
Ki (Coagulation factor X): 5.3 nM
Selectivity ratio [1]: > 1000
Selectivity ratio [2]: > 1000

CS(=O)(=O)c1ccccc1-c1ccc(N2CCCC(N(CCCO)S(=O)(=O)c3ccc4cc(Cl)ccc4c3)C2=O)c(F)c1 (configuration not stated)
Ki (Coagulation factor X): 2.3 nM
Selectivity ratio [1]: > 1000
Selectivity ratio [2]: > 1000
PT (Plasma): 208 µM

CN(C)CCN(C)C(=O)CN(C1CCCN(c2ccc(-n3ccccc3=O)cc2F)C1=O)S(=O)(=O)c1cc2ccc(Cl)nc2s1 (configuration not stated)
Ki (Coagulation factor X): 0.013 nM
Selectivity ratio [1]: > 1000
Selectivity ratio [2]: > 1000
PT (Plasma): 2.1 µM

O=C1C(NS(=O)(=O)c2ccc3cc(Cl)ccc3c2)CCCN1c1ccc(-n2ccccc2=O)cc1F (configuration not stated)
Ki (Coagulation factor X): 0.11 nM
Selectivity ratio [1]: > 1000
Selectivity ratio [2]: > 1000
PT (Plasma): 35 µM

CS(=O)(=O)c1ccccc1-c1ccc(N2CCCC(NS(=O)(=O)c3ccccc3)C2=O)c(F)c1 (configuration not stated)
Ki (Coagulation factor X): 370 nM
Selectivity ratio [1]: > 1000
Selectivity ratio [2]: > 1000

CS(=O)(=O)c1ccccc1-c1ccc(N2CCCC(NS(=O)(=O)c3ccc(Cl)cc3)C2=O)c(F)c1 (configuration not stated)
Ki (Coagulation factor X): 23 nM
Selectivity ratio [1]: > 1000
Selectivity ratio [2]: > 1000

O=C1C(NS(=O)(=O)c2ccc3cc(Cl)ccc3c2)CCCN1c1ccc(N2CCCCC2)cc1F (configuration not stated)
Ki (Coagulation factor X): 16 nM
Selectivity ratio [1]: > 1000
Selectivity ratio [2]: > 1000

CS(=O)(=O)c1ccccc1-c1ccc(N2CCCC(NS(=O)(=O)c3ccc4ncccc4c3)C2=O)c(F)c1 (configuration not stated)
Ki (Coagulation factor X): 73 nM
Selectivity ratio [1]: > 1000
Selectivity ratio [2]: > 1000

CS(=O)(=O)c1ccccc1-c1ccc(N2CCCC(NS(=O)(=O)c3ccc4onc(N)c4c3)C2=O)c(F)c1 (configuration not stated)
Ki (Coagulation factor X): 19 nM
Selectivity ratio [1]: > 1000
Selectivity ratio [2]: > 1000

CS(=O)(=O)c1ccccc1-c1ccc(N2CCCC(NS(=O)(=O)c3ccc(F)cc3)C2=O)c(F)c1 (configuration not stated)
Ki (Coagulation factor X): 44.5 nM
Selectivity ratio [1]: > 1000
Selectivity ratio [2]: > 1000

CNC(=O)CN(C1CCCN(c2ccc(-n3ccccc3=O)cc2F)C1=O)S(=O)(=O)c1cc2ccc(Cl)nc2s1 (configuration not stated)
Ki (Coagulation factor X): 0.037 nM
Selectivity ratio [1]: > 1000
Selectivity ratio [2]: > 1000
Papp [3]: 0.1 ×10⁻⁶ cm/s
PT (Plasma): 4.2 µM

COc1ccc(C(=O)NC2CCCN(c3ccc(-c4ccccc4S(C)(=O)=O)cc3F)C2=O)cc1 (configuration not stated)
Ki (Coagulation factor X): 560 nM
Selectivity ratio [1]: > 1000
Selectivity ratio [2]: > 1000

CS(=O)(=O)c1ccccc1-c1ccc(N2CCCC(NS(=O)(=O)c3ccc(-c4ccon4)s3)C2=O)c(F)c1 (configuration not stated)
Ki (Coagulation factor X): 26 nM
Selectivity ratio [1]: > 1000
Selectivity ratio [2]: > 1000

CS(=O)(=O)c1ccccc1-c1ccc(N2CCCC(NS(=O)(=O)c3cccc(Cl)c3)C2=O)c(F)c1 (configuration not stated)
Ki (Coagulation factor X): 380 nM
Selectivity ratio [1]: > 1000
Selectivity ratio [2]: > 1000

From ChEMBL document CHEMBL1143881, “Sulfonamidolactam inhibitors of coagulation factor Xa” (Bioorg Med Chem Lett, 2008)
